Test results reported in PMC7488488 (Acta Pharmaceutica Sinica. B, 2019).
Like-named read-outs stand apart in the source and are kept apart here.

Key:
T98G cells = assay: MTT cell proliferation assay; assay type: cell-based; settings: read-out: Anti-proliferative activity IC50, T98G
U251 cells = assay: MTT cell proliferation assay; assay type: cell-based; settings: read-out: Anti-proliferative activity IC50, U251
U251 xenografts = assay: U251 xenograft antitumor activity; assay type: in vivo; settings: mice; oral; 30 mg/kg; 21 days
Summary of the method: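 SPF nude mice, 6–8 weeks old, with subcutaneous U251 xenografts; test compound or reference inhibitors given orally at 30 mg/kg, normal saline as vehicle control, analysed at 21 days. Tumor volume, tumor weight and body weight tracked; tumors immunostained for MDM2, P53, P21, pCDK4, pRB and Ki-67, plus TUNEL immunofluorescence, scored as percent positive cells; mean ± SD.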

MDM2 and CDK4 = assay: TR-FRET inhibition at concentrations below 1.0 μmol/L; assay type: biochemical; settings: target per compound not stated
U87MG cells = assay: MTT cell proliferation assay; assay type: cell-based; settings: read-out: Anti-proliferative activity IC50, U87MG
MDM2 = MDM2 (Homo sapiens, UniProt Q00987); assay: TR-FRET; assay type: binding; settings: read-out: Inhibition rate at 1.0 μmol/L, MDM2
[1] = 24-h incubation, MTT, mutated P53

MDM2, sequence (Q00987 whole entry): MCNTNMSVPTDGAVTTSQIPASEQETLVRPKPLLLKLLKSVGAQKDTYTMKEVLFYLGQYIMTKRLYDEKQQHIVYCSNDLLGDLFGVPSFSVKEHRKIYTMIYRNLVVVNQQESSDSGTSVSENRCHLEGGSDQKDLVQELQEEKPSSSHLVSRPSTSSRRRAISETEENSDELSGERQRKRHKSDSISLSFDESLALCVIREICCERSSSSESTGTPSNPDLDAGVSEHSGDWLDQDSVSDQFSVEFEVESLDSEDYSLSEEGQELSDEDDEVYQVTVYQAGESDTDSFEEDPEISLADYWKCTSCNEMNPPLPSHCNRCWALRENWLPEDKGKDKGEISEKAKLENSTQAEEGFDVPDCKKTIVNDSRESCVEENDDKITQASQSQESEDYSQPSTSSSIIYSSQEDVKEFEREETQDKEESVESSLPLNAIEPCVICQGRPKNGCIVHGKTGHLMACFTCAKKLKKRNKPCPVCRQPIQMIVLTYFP

IC50 (U251 cells; [1]) [µM] | IC50 (U87MG cells; 24-h incubation, MTT, wild-type P53) [µM] | SMILES | IC50 (T98G cells; [1]) [µM] | tumor growth (U251 xenografts) | inhibition at concentrations below 1.0 μmol/L (MDM2 and CDK4) | IC50 (T98G cells; Homo sapiens, T98G, 24 h) [µM] | IC50 (U251 cells; Homo sapiens, U-251, 24 h) [µM] | IC50 (U87MG cells; Homo sapiens, U-87 MG, 24 h) [µM] | inhibition at 1 µM (MDM2) [%]
> 50 | 25.3 ± 2.5 | COc1ccc(C2=N[C@@H](c3ccc(Cl)cc3)[C@@H](c3ccc(Cl)cc3)N2C(=O)N2CCNC(=O)C2)c(OC(C)C)c1 [Nutlin-3a, nutlin-3a, reference compound] | > 50 | potently inhibited tumor growth | 40% to 20% | – | – | – | –
– | – | CC(=O)c1c(C)c2cnc(Nc3ccc(N4CCNCC4)cn3)nc2n(C2CCCC2)c1=O [Palbociclib, palbociclib, reference compound] | – | potently inhibited tumor growth | – | 29.5 ± 4.5 | 18.9 ± 2.4 | 26.4 ± 3.8 | –
– | – | O=C(c1ccccc1F)[C@H]1Cc2c(cc([N+](=O)[O-])cc2[N+](=O)[O-])[C@@H](O)[C@@]12C(=O)Nc1ccccc12 [4l, (1′R,3R,3′S)-3′-(2-Fluorobenzoyl)-1′-hydroxy-5′,7′-dinitro-3′,4′-dihydro-1′H-spiro[indoline-3,2′-naphthalen]-2-one] | – | – | – | 43.6 ± 4.8 | 38.7 ± 6.1 | 32.5 ± 4.7 | 47.2 ± 5.71
– | – | CCOC(=O)[C@H]1Cc2c(cc([N+](=O)[O-])cc2[N+](=O)[O-])[C@@H](O)[C@@]12C(=O)Nc1ccc(F)cc12 [4b, Ethyl (1′R,3R,3′S)-5-fluoro-1′-hydroxy-5′,7′-dinitro-2-oxo-3′,4′-dihydro-1′H-spiro[indoline-3,2′-naphthalene]-3′-carboxylate] | – | – | – | 49 ± 6.3 | 32.6 ± 3.5 | 25.7 ± 1.4 | 81.4 ± 10.2
– | – | COc1ccc(C(=O)[C@H]2Cc3c(cc([N+](=O)[O-])cc3[N+](=O)[O-])[C@@H](O)[C@@]23C(=O)Nc2ccccc23)cc1 [4p, (1′R,3R,3′S)-1′-Hydroxy-3′-(4-methoxybenzoyl)-5′,7′-dinitro-3′,4′-dihydro-1′H-spiro[indoline-3,2′-naphthalen]-2-one] | – | – | – | 45.9 ± 8.1 | 43.2 ± 5.9 | 39.9 ± 4.2 | 35.7 ± 4.9
– | – | CCOC(=O)[C@H]1Cc2c(cc([N+](=O)[O-])cc2[N+](=O)[O-])[C@@H](O)[C@@]12C(=O)Nc1cc(Cl)ccc12 [4e, Ethyl (1′R,3R,3′S)-6-chloro-1′-hydroxy-5′,7′-dinitro-2-oxo-3′,4′-dihydro-1′H-spiro[indoline-3,2′-naphthalene]-3′-carboxylate] | – | – | – | 22.5 ± 4.2 | 28.6 ± 2.9 | 19.2 ± 4.4 | 76.4 ± 6
– | – | CCOC(=O)[C@H]1Cc2c(cc([N+](=O)[O-])cc2[N+](=O)[O-])[C@H](O)[C@]12C(=O)Nc1ccc(C)cc12 [4j′, Ethyl (1′S,3S,3′S)-1′-hydroxy-5-methyl-5′,7′-dinitro-2-oxo-3′,4′-dihydro-1′H-spiro[indoline-3,2′-naphthalene]-3′-carboxylate] | – | – | – | > 50 | > 50 | > 50 | 49.2
– | – | CCOC(=O)[C@H]1Cc2c(cc([N+](=O)[O-])cc2[N+](=O)[O-])[C@H](O)[C@]12C(=O)Nc1cc(Cl)ccc12 [4e′, Ethyl (1′S,3S,3′S)-6-chloro-1′-hydroxy-5′,7′-dinitro-2-oxo-3′,4′-dihydro-1′H-spiro[indoline-3,2′-naphthalene]-3′-carboxylate] | – | – | – | > 50 | > 50 | > 50 | 48.3
– | – | O=C(c1ccc(Br)cc1)[C@H]1Cc2c(cc([N+](=O)[O-])cc2[N+](=O)[O-])[C@@H](O)[C@@]12C(=O)Nc1ccccc12 [4o, (1′R,3R,3′S)-3′-(4-Bromobenzoyl)-1′-hydroxy-5′,7′-dinitro-3′,4′-dihydro-1′H-spiro[indoline-3,2′-naphthalen]-2-one] | – | – | – | 45.7 ± 6.7 | 44.2 ± 4.6 | 41.6 ± 4.3 | 47.1 ± 5.8
